# Positions count from the first letter of the chain named. Active and inactive are the calls of the source. The rule behind the calls is not given here.
# Columns and labels:
# [1] = biological target: T1, Muscarinic acetylcholine receptor M1 (Homo sapiens) (UniProt P11229); assay: Agonist activity at human M1 receptor expressed in A9 L cells assessed as stimulation of phosphoinositide hydrolysis relative to carbachol; assay type: functional, cell-based; conditions: L929
# T1 sequence (whole entry): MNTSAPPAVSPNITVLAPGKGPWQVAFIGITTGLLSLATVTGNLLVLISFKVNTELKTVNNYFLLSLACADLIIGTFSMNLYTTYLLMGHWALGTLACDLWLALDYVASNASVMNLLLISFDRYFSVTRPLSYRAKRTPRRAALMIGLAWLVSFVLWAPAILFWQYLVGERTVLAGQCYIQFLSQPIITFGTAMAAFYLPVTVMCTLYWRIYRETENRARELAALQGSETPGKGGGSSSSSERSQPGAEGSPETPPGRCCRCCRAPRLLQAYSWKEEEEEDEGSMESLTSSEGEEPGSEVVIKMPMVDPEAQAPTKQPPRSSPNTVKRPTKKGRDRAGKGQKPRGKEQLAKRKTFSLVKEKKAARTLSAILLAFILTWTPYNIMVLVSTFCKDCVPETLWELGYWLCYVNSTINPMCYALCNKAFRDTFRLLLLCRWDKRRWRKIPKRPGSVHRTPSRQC
# How it was run: (§1)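 A9 L cells stably expressing the receptor, seeded 24 h, labelled overnight with 10 µCi/mL [3H]inositol in inositol-free DMEM; ligands in HBSS with 10 mM LiCl, 20 mM HEPES, 37 °C, 1 h; formic acid extraction, inositol phosphates counted by SPA beads.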
# [2] = biological target: Muscarinic acetylcholine receptor M3 (Homo sapiens, UniProt P20309); assay: Agonist activity at human M3 receptor expressed in A9 L cells assessed as stimulation of phosphoinositide hydrolysis relative to carbachol; assay type: functional, cell-based; conditions: L929; how it was run: as §1
# [3] = system: T2, Muscarinic acetylcholine receptor M1 (Homo sapiens), P11229 [E170K]; assay: Agonist activity at human M1 receptor E170K mutant expressed in A9 L cells assessed as stimulation of phosphoinositide hydrolysis relative to carbachol; assay type: functional, cell-based; conditions: L929; how it was run: as §1
# T2 sequence (whole entry): T1 sequence (whole entry) with E170K
# [4] = system: T3, Muscarinic acetylcholine receptor M1 (Homo sapiens), P11229 [Q185E]; assay: Agonist activity at human M1 receptor Q185E mutant expressed in A9 L cells assessed as stimulation of phosphoinositide hydrolysis relative to carbachol; assay type: functional, cell-based; conditions: L929; how it was run: as §1
# T3 sequence (whole entry): T1 sequence (whole entry) with Q185E
# [5] = biological target: T4, Muscarinic acetylcholine receptor M2 (Homo sapiens) (UniProt P08172); assay: Activity at human M2 receptor assessed as inhibition of forskolin-stimulated cAMP accumulation relative to carbachol; assay type: functional
# T4 sequence (whole entry): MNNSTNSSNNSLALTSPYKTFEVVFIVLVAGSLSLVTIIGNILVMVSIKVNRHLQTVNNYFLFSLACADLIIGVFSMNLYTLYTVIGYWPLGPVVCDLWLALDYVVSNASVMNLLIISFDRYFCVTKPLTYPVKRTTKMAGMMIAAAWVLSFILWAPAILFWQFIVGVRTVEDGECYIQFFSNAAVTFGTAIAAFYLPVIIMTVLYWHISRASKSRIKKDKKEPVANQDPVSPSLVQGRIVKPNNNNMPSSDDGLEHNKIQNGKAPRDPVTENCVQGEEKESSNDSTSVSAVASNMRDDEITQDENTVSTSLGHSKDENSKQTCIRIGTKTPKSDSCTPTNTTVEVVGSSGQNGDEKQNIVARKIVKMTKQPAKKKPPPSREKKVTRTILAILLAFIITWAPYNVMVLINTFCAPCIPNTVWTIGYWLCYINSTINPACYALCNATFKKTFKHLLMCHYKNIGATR
# [6] = biological target: T5, Muscarinic acetylcholine receptor M4 (Homo sapiens) (UniProt P08173); assay: Activity at human M4 receptor assessed as inhibition of forskolin-stimulated cAMP accumulation relative to carbachol; assay type: functional
# T5 sequence (whole entry): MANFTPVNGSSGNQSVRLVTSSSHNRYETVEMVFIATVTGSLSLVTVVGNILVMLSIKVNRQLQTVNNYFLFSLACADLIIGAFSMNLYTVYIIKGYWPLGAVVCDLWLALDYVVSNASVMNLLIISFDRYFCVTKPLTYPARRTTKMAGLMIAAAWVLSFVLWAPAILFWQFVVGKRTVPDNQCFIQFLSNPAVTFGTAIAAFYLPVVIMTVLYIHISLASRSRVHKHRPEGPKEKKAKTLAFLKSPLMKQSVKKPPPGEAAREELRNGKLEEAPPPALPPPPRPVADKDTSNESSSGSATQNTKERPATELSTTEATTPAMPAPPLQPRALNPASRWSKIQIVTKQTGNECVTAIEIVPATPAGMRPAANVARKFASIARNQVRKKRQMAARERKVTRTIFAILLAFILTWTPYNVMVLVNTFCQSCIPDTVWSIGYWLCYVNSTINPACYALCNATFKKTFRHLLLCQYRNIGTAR
# [7] = biological target: T6, Muscarinic acetylcholine receptor M1/M5 chimeric protein (Homo sapiens) (UniProt P11229+P08912); assay: Agonist activity at human M1/M5(o3) chimeric receptor expressed in A9 L cells assessed as stimulation of phosphoinositide hydrolysis relative to carbachol; assay type: functional, cell-based; conditions: L929; how it was run: as §1
# [8] = biological target: T6, Muscarinic acetylcholine receptor M1/M5 chimeric protein (Homo sapiens); assay: Agonist activity at human M1/M5(o2o3) chimeric receptor expressed in A9 L cells assessed as stimulation of phosphoinositide hydrolysis relative to carbachol; assay type: functional, cell-based; conditions: L929; how it was run: as §1
# T6 sequence (P08912 whole entry, looked up, change not shown, one chain of several): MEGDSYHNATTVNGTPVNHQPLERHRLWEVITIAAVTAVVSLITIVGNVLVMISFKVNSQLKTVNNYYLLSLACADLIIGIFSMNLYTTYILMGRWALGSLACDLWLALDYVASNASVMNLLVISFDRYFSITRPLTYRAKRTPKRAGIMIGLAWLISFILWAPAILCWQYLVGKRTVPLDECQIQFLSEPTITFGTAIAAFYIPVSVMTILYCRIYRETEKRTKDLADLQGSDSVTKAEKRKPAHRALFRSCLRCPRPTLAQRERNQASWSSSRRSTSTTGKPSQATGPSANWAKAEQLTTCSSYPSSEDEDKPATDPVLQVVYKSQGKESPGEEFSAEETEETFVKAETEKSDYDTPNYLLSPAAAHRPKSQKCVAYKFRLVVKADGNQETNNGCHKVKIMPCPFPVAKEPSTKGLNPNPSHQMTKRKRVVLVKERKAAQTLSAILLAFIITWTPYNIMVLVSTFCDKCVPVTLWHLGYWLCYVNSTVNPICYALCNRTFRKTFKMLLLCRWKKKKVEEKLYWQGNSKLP
# Muscarinic acetylcholine receptor M3, sequence (P20309 whole entry, looked up): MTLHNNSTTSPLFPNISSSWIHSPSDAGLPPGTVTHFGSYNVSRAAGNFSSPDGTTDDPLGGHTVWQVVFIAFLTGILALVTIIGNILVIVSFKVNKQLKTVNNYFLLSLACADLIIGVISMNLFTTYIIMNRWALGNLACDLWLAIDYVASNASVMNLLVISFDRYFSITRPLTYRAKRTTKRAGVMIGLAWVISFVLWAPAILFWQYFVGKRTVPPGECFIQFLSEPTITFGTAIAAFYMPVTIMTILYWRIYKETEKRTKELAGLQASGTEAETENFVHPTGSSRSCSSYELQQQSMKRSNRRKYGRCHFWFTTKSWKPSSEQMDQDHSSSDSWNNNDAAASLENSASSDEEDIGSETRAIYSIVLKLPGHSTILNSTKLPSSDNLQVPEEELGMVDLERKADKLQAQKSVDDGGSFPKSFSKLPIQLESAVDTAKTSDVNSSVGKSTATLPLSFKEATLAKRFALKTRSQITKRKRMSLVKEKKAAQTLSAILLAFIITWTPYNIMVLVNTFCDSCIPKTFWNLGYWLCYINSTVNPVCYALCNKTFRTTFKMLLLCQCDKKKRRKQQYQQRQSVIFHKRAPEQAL
Compound,Smax [1] [%],Smax [2] [%],Smax [3] [%],Smax [4] [%],Activity [5],Imax [6] [%],Smax [7] [%],Smax [8] [%],Activity [2],Imax [5] [%]
CCCCCCOc1nsnc1C1=CCCN(C)C1 [XANOMELINE],71,80,31,86,inactive,77,21,20,–,–
COc1nsnc1OCCOCCOCCOCCOc1nsnc1C1=CCCN(C)C1,47,–,27,14,–,40,9.7,5.3,inactive,120

# From ChEMBL document CHEMBL1138216, “Design and synthesis of novel derivatives of the muscarinic agonist tetra(ethylene glycol)(3-methoxy-1,2,5-thiadiazol-4-yl) [3-(1-methyl-1,2,5,6-tetrahydropyrid-3-yl)-1,2,5-thiadiazol-4-yl] ether (CDD-0304): effects of structural modifications on the binding and activity at muscarinic receptor …” (J Med Chem, 2006)
